FAK blocker: FAK kinase inhibitors, primary screen, biochemical; Focal adhesion kinase 1 (Homo sapiens), Q05397; biochemical FAK kinase activity assay; inhibition, %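 (tested at 7 µM)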; hit rate 0.84% among 97,000; AID 727, 2007; in the data active = inhibition above about 19%;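 note: 0% = DMSO and 100% = reference compound high control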
Plk1 PBD FP: Plk1 polo box domain binding inhibitors, primary screen, biochemical, fluorescence polarization; Serine/threonine-protein kinase PLK1 (Homo sapiens), P53350; Plk1 PBD phosphopeptide binding; inhibition, %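 (tested at about 20 µM)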; hit rate 0.13% among 97,000; in the data active = inhibition above about 34%, passing the limit was not always enough
E-sel TNF inh: E-selectin induction blockers in HUVEC – imaging, immunofluorescence, high content, primary screen; inhibition, % at 2 µM; hit rate 0.71% among 120,000; HUVEC TNFa-induced E-selectin immunofluorescence;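 active = inhibition above the batch mean plus 3 SD, and confirmed as a hit on visual image review, cut at about 43% in these data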;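 note: 0% = TNF-stimulated DMSO wells and 100% = unstimulated control wells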
HIV Rev-RRE inh: HIV-1 Rev-RRE binding inhibitors, primary screen, biochemical, FRET, protein-RNA interaction | Rev peptide-RRE RNA binding | inhibition, % at 8 µM | hit rate 0.79% among 97,000;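 active = inhibition above the screen-wide mean plus 3 SD, cut at about 35% in these data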;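 note: 0% = median DMSO wells and 100% = median Neomycin B control wells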
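assay system = Cy5-tagged RRE RNA duplex with fluorescein-tagged Rev peptide | incubation = 5 + 15 min at 25 °C | also added = labelled Rev peptide | measure = % inhibition of FRET ratio versus controls | benchmarks = DMSO wells as 0% and neomycin B wells as 100% inhibition | measured by = FRET fluorescence readout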
PLK1 inh: human PLK1 kinase inhibitors, primary screen, biochemical, TR-FRET; recombinant PLK1 kinase, TR-FRET peptide phosphorylation; hit rate 0.53% among 97,000; inhibition, % at 10 µM; Serine/threonine-protein kinase PLK1 (Homo sapiens), P53350;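 active = inhibition of 50% or more in the single-concentration screen; inactive = inhibition below 50%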;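 note: 0% = DMSO max control and 100% = H-89 dihydrochloride min control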
cytoskel mod: modifiers of F-actin cytoskeleton organization, primary screen, imaging, HUVEC, phalloidin staining, high-content imaging. inhibition, % at 2 µM. AID 836, 2007. hit rate 0.18% among 91,000. HUVEC TNFa F-actin phalloidin imaging;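 active = inhibition above the batch mean plus 3 SD and confirmed as a hit by visual image inspection, cut at about 30% in these data, passing the limit was not always enough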
* marks the source's active call; other numbers are inactive results; . = not tested or not shown; [ ] = remark or other dose. Shown are actives, neighbours in structure and some others; about 2.2% of the full set was active somewhere.

SMILES | FAK blocker | Plk1 PBD FP | E-sel TNF inh | HIV Rev-RRE inh | PLK1 inh | cytoskel mod
C#CC(=O)N(c1cc(OC)ccc1OC)C(C(=O)NC1CCCC1)c1cccs1 (stereo unspecified) | 5 | 10 | 58* | 6 | -1 | 9
OCCCc1nc2n(n1)C(c1ccccc1)C=C(c1ccccc1)N2 (stereo unspecified) | 2 | -7 | 34 | 30 | -14 | -16
COc1ccc(-n2nnnc2S(=O)(=O)CC(=O)N2CCCCC2)cc1 | -1 | -37 | 82* | 6 | -6 | 6
COc1ccc(N=NC2=C(O)CC(C)(C)CC2=O)c(OC)c1 | -2 | -45 | 7 | 59* | -28 | -23
O=C(N1CCOCC1)N1CCC(n2nnc3cc(F)ccc32)CC1 | 0 | 14 | -7 | 40* | -4 | -10
COc1ccc(N2CCN(C(=O)C3CCCN(S(=O)(=O)c4cccc5cccnc45)C3)CC2)cc1 (stereo unspecified) | -1 | 5 | . | 8 | -1 | 2
O=C1N(c2ccccc2)C2CS(=O)(=O)CC2N1c1ccc(Br)cc1 (stereo unspecified) | -3 | -31 | 100* | 6 | -1 | 0
O=c1[nH]c(CN2CCN(c3ccc(O)cc3)CC2)nc2scc(-c3ccc(Cl)cc3)c12 | . | . | -4 | . | . | .
CN1/C(=C\C(=O)c2cncc(Br)c2)C(C)(C)c2ccccc21 | . | . | -4 | . | . | .
CC(=O)c1cccc(NS(=O)(=O)N2CCCCC2)c1 | -2 | 14 | 81* | 5 | -7 | 1
COc1ccc(CN=Cc2[nH]c3ccc(Br)c(Cl)c3c2O)cc1 | 14 | -7 | . | 125*[fluorescence artefact?] | -11 | 22
CN1/C(=C\C=Nc2ccc3ccccc3c2)C(C)(C)c2ccccc21 | -2 | -89 | 13 | 63* | -10 | -1
N#C/C(C(=O)c1ccccc1)=C1/SC=C(N)N1c1ccccc1 | 4 | -108 | 21 | 118*[fluorescence artefact?] | -14 | 1
O=C(Nc1cccnc1)c1ccc(COc2cc(Cl)ccc2Cl)o1 | 2 | 22 | 13 | 4 | 8 | 3
CN(C)/N=C/C=C1\CC/C(=C\c2ccc(Br)cc2)C1=O | 1 | -20 | 5 | 72* | -14 | .
Nc1cc(C(=O)O)c(Oc2ccc(Cl)cc2Cl)cc1C(=O)O | . | . | 4 | . | . | .
CCOC(=O)CC(=O)CSc1nc(-c2ccc3c(c2)OCO3)cc(C(F)(F)F)c1C#N | -3 | -33 | 21 | 61* | -15 | 19
COc1cccc(OCCn2cc(C(=O)c3ccco3)c3ccccc32)c1 | 3 | 7 | -7 | 19 | -19 | -13
Cc1cc(C)c2sc(N)nc2c1 | . | . | 22 | . | . | .
COCCn1c(SCC(=O)N2CCCCC2)nc2ccccc2c1=O | 0 | -18 | 96* | 5 | -2 | -11
N#Cc1c(N)nc(SCc2ccncc2)c(C#N)c1-c1cccs1 | . | . | -44 | . | . | .
Cn1c(=O)c2c(ncn2Cc2ccccc2)n(C)c1=O | -1 | -10 | 16 | 2 | 0 | 1
Cc1ccc2c(c1)c1c(n2CC(O)CNC(CO)(CO)CO)CCCC1 (stereo unspecified) | -8 | 23 | . | 5 | 63* | .
Cn1c(=O)oc2cc(S(=O)(=O)NCC3CCCO3)ccc21 (stereo unspecified) | 0 | 16 | 9 | 53* | -8 | .
NC(=O)c1ccc(-c2ccc(Br)cc2)o1 | 2 | 9 | 43* | 4 | -5 | -3
SMILES | FAK blocker | Plk1 PBD FP | E-sel TNF inh | HIV Rev-RRE inh | PLK1 inh | cytoskel mod
Cc1nc2ccccn2c1C(=O)CSc1ccccc1 | . | . | -20 | . | . | .
O=C(CCn1c2c(c3ccccc31)CCCC2)NNC(=O)c1ccccc1[N+](=O)[O-] | . | . | 81* | . | . | .
COc1cc(CNCc2cccs2)ccc1OCc1ccccc1 | 0 | -4 | -64 | 5 | -2 | 7
COc1ccc(CNC(=O)c2cc3c(s2)CS(=O)C3)cc1 (stereo unspecified) | 0 | 16 | 21 | 5 | -21 | 8
Cc1cccc(N=c2oc3cc(O)ccc3cc2C(N)=O)c1 | 11 | -11 | -23 | 47* | -11 | -30
O=c1[nH]c2ccccc2nc1Cc1ccccc1 | 1 | -4 | 1 | 1 | -5 | -21

High-throughput results: PubChem, several laboratories
